What was measured:
Escherichia coli [1] = experiment: Antibacterial activity against Escherichia coli ATCC 25922 after 24 hrs; assay type: functional; details: ATCC 25922, 24 h
In short: (§1)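 Broth microdilution. Mid-log bacteria in MHB at a final (0.5−1) × 10^5 CFU/mL were mixed with equal volumes of peptide serially diluted in 0.2% BSA. Plates were incubated 24 h at 37 °C and read at A492. MIC is the lowest concentration inhibiting 95% of growth. Each test was repeated at least 3 times.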

Escherichia coli [2] = experiment: Antibacterial activity against Escherichia coli 1005 after 24 hrs; assay type: functional; details: Escherichia coli, 1005, 24 h; in short: as §1
Salmonella typhimurium = experiment: Antibacterial activity against Salmonella typhimurium ATCC 14028 after 24 hrs; assay type: functional, Salmonella enterica subsp. enterica serovar Typhimurium; details: Salmonella enterica, ATCC 14028, 24 h; in short: as §1
Staphylococcus aureus [3] = experiment: Antibacterial activity against Staphylococcus aureus ATCC 29213 after 24 hrs; assay type: functional; details: ATCC 29213, 24 h
In short: (§2)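 Modified NCCLS broth microdilution. Mid-log bacteria at (0.5−1) × 10^5 CFU/mL in MHB were mixed 1:1 with peptide serially diluted in 0.2% BSA and incubated 24 h at 37 °C. Absorbance was read at 492 nm; MIC is the lowest concentration inhibiting 95% of growth. At least 3 repeats.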

[4] = tested on: Staphylococcus epidermidis; experiment: Antibacterial activity against Staphylococcus epidermidis ATCC 12228 after 24 hrs; assay type: functional; details: ATCC 12228, 24 h; in short: as §1
Staphylococcus aureus [5] = experiment: Antibacterial activity against Staphylococcus aureus ATCC 25923 after 24 hrs; assay type: functional; details: ATCC 25923, 24 h; in short: as §2
Escherichia coli [6] = experiment: Bactericidal activity against Escherichia coli ATCC 25922; assay type: functional; details: read-out: MBC99.9
In short: (§3)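 Wells from the 24 h, 37 °C MHB microdilution plates (bacteria at a final (0.5−1) × 10^5 CFU/mL; peptide diluted in 0.2% BSA) were plated on agar and incubated overnight. MBC is the lowest concentration killing >99.9% of cells. Each test was reproduced at least 3 times.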

Escherichia coli [7] = experiment: Bactericidal activity against Escherichia coli 1005; assay type: functional; details: read-out: MBC99.9; in short: as §3
[8] = Bactericidal activity against Salmonella pullorum ATCC 7913; assay type: functional, Salmonella enterica subsp. enterica serovar Pullorum; details: Salmonella enterica, read-out: MBC99.9; in short: as §3
Staphylococcus aureus [9] = experiment: Bactericidal activity against Staphylococcus aureus ATCC 29213; assay type: functional; details: read-out: MBC99.9; in short: as §3
[10] = tested on: Staphylococcus epidermidis; experiment: Bactericidal activity against Staphylococcus epidermidis ATCC 12228; assay type: functional; details: read-out: MBC99.9; in short: as §3
Candida albicans [11] = experiment: Antifungal activity against Candida albicans SP3903 after 48 hrs by broth microdilution method; assay type: functional; details: SP3903, 48 h
In short: (§4)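 Modified CLSI M27-A2 broth microdilution. Yeast at (0.5−1) × 10^3 CFU/mL in MOPS-buffered RPMI 1640 was mixed 1:1 with peptide serially diluted in 0.2% BSA and incubated 48 h at 28 °C. Absorbance was read at 492 nm; MIC is the lowest concentration inhibiting 95% of growth. Triplicate, three biological replicates.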

Candida albicans [12] = experiment: Antifungal activity against Candida albicans SP3902 after 48 hrs by broth microdilution method; assay type: functional; details: SP3902, 48 h; in short: as §4
Candida albicans [13] = experiment: Antifungal activity against Candida albicans SP3876 after 48 hrs by broth microdilution method; assay type: functional; details: SP3876, 48 h; in short: as §4
Candida albicans [14] = experiment: Antifungal activity against fluconazole-resistant Candida albicans 56452 after 48 hrs by broth microdilution method; assay type: functional; details: Candida albicans, 56452, 48 h; in short: as §4
Candida albicans [15] = experiment: Antifungal activity against fluconazole-resistant Candida albicans 56214 after 48 hrs by broth microdilution method; assay type: functional; details: Candida albicans, 56214, 48 h; in short: as §4
Candida albicans [16] = experiment: Antifungal activity against Candida albicans 14936 after 48 hrs by broth microdilution method; assay type: functional; details: Candida albicans, 14936, 48 h; in short: as §4
Candida tropicalis [17] = experiment: Antifungal activity against Candida tropicalis cgmcc 2.1975 after 48 hrs by broth microdilution method; assay type: functional; details: cgmcc 2.1975, 48 h
In short: (§5)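 Modified CLSI M27-A2 broth microdilution. Yeast were suspended in MOPS-buffered RPMI 1640 at a final (0.5−1) × 10^3 CFU/mL and mixed 1:1 with peptide serially diluted in 0.2% BSA. Plates were incubated 48 h at 28 °C and read at A492. MIC is the lowest concentration giving 95% inhibition. Run in triplicate with three biological replicates.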

Pichia kudriavzevii = experiment: Antifungal activity against Candida krusei cgmcc 2.1857 after 48 hrs by broth microdilution method; assay type: functional; details: cgmcc 2.1857, 48 h; in short: as §5
Candida albicans [18] = experiment: Fungicidal activity against Candida albicans cgmcc 2.2086 after 96 hrs; assay type: functional; details: cgmcc 2.2086, 96 h, read-out: MFC99.9
In short: (§6)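 After the 48 h, 28 °C broth microdilution in MOPS-buffered RPMI 1640 (inoculum (0.5−1) × 10^3 CFU/mL), 50 μL from each well was plated on YM agar for a further 48 h at 28 °C. MFC is the lowest concentration killing at least 99.9% of cells. Triplicate, three biological replicates.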

Candida albicans [19] = experiment: Fungicidal activity against Candida albicans SP3876 after 96 hrs; assay type: functional; details: SP3876, 96 h, read-out: MFC99.9; in short: as §6
Candida albicans [20] = experiment: Fungicidal activity against Candida albicans isolated from alveolar fluid after 96 hrs; assay type: functional; details: read-out: MFC99.9; in short: as §6
Candida albicans [21] = experiment: Fungicidal activity against fluconazole-resistant Candida albicans 17546 after 96 hrs; assay type: functional; details: Candida albicans, 17546, 96 h; read-out: MFC99.9; in short: as §6
Candida tropicalis [22] = experiment: Fungicidal activity against Candida tropicalis cgmcc 2.1975 after 96 hrs; assay type: functional; details: cgmcc 2.1975, 96 h, read-out: MFC99.9
In short: (§7)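 Wells from the 48 h, 28 °C RPMI 1640/MOPS microdilution plates were plated on YM agar and incubated a further 48 h at 28 °C. MFC is the lowest concentration killing at least 99.9% of cells. Run in triplicate with three biological replicates.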

Candida parapsilosis = experiment: Fungicidal activity against Candida parapsilosis cgmcc 2.3989 after 96 hrs; assay type: functional; details: Lodderomyces parapsilosis, cgmcc 2.3989, 96 h; read-out: MFC99.9; in short: as §7
Escherichia coli [23] = experiment: Antibacterial activity against Escherichia coli ATCC 25922 after 18 hrs in presence of KCl by broth dilution method; assay type: functional; details: ATCC 25922, 18 h
Escherichia coli [24] = experiment: Antibacterial activity against Escherichia coli ATCC 25922 after 18 hrs in presence of FeCl3 by broth dilution method; assay type: functional; details: ATCC 25922, 18 h
Candida albicans [25] = experiment: Antifungal activity against Candida albicans cgmcc 2.2086 in presence of NaCl by broth dilution method; assay type: functional
Candida albicans [26] = experiment: Antifungal activity against Candida albicans cgmcc 2.2086 in presence of MgCl2 by broth dilution method; assay type: functional
Candida albicans [27] = experiment: Antifungal activity against Candida albicans cgmcc 2.2086 in presence of ZnCl2 by broth dilution method; assay type: functional
Candida albicans [28] = experiment: Antifungal activity against Candida albicans cgmcc 2.2086 in presence of FeCl3 by broth dilution method; assay type: functional
Candida albicans [29] = experiment: Antifungal activity against Candida albicans 58288 after 48 hrs by broth microdilution method; assay type: functional; details: Candida albicans, 58288, 48 h; in short: as §4
Candida albicans [30] = experiment: Fungicidal activity against Candida albicans 58288 after 96 hrs; assay type: functional; details: Candida albicans, 58288, 96 h; read-out: MFC99.9; in short: as §6

H-FFRRFRRFF-NH2
64 µM: MBC [8]
> 64 µM: MFC (Candida parapsilosis)
16 µM: MBC (Escherichia coli [7]) | MIC95 (Candida albicans [11]) | MIC95 (Candida albicans [13]) | MIC95 (Candida albicans [14]) | MIC95 (Candida albicans [15]) | MIC95 (Candida albicans [16]) | MIC (Candida albicans [25]) | MIC (Candida albicans [26]) | MIC95 (Candida albicans [29])
32 µM: MBC (Staphylococcus aureus [9]) | MIC95 (Candida albicans [12]) | MFC (Candida albicans [18]) | MFC (Candida albicans [19]) | MFC (Candida albicans [20]) | MIC (Candida albicans [27]) | MIC (Candida albicans [28]) | MFC (Candida albicans [30])
8 µM: MIC95 (Escherichia coli [1]) | MIC95 (Escherichia coli [2]) | MIC95 (Staphylococcus aureus [3]) | MBC (Escherichia coli [6]) | MBC [10] | MFC (Candida albicans [21]) | MFC (Candida tropicalis [22]) | MIC (Escherichia coli [23]) | MIC (Escherichia coli [24])
4 µM: MIC95 (Salmonella typhimurium) | MIC95 [4] | MIC95 (Staphylococcus aureus [5]) | MIC95 (Candida tropicalis [17]) | MIC95 (Pichia kudriavzevii)

H-RLRLLLRLR-NH2
8 µM: MIC95 (Staphylococcus aureus [3]) | MIC95 (Staphylococcus aureus [5]) | MBC (Escherichia coli [6]) | MBC (Escherichia coli [7]) | MBC [8] | MBC (Staphylococcus aureus [9]) | MBC [10] | MIC95 (Candida albicans [11]) | MIC95 (Candida albicans [14]) | MIC95 (Candida albicans [15]) | MIC95 (Pichia kudriavzevii) | MIC (Candida albicans [26]) | MIC (Candida albicans [27]) | MIC (Candida albicans [28]) | MIC95 (Candida albicans [29])
2 µM: MIC95 (Candida tropicalis [17])
> 64 µM: MFC (Candida parapsilosis)
16 µM: MFC (Candida albicans [18]) | MFC (Candida albicans [20]) | MFC (Candida albicans [21]) | MFC (Candida albicans [30])
32 µM: MIC (Candida albicans [25])
4 µM: MIC95 (Escherichia coli [1]) | MIC95 (Escherichia coli [2]) | MIC95 (Salmonella typhimurium) | MIC95 [4] | MIC95 (Candida albicans [12]) | MIC95 (Candida albicans [13]) | MIC95 (Candida albicans [16]) | MFC (Candida albicans [19]) | MFC (Candida tropicalis [22]) | MIC (Escherichia coli [23]) | MIC (Escherichia coli [24])

H-WWRRWRRWW-NH2
8 µM: MIC95 (Escherichia coli [1]) | MIC95 (Salmonella typhimurium) | MBC (Escherichia coli [7]) | MBC [10] | MIC95 (Candida albicans [12]) | MIC95 (Candida albicans [14]) | MIC95 (Candida albicans [16]) | MFC (Candida tropicalis [22]) | MIC (Escherichia coli [23]) | MIC (Candida albicans [26]) | MIC (Candida albicans [27]) | MIC (Candida albicans [28]) | MIC95 (Candida albicans [29]) | MFC (Candida albicans [30])
64 µM: MFC (Candida parapsilosis)
16 µM: MBC [8] | MBC (Staphylococcus aureus [9]) | MFC (Candida albicans [18]) | MFC (Candida albicans [20]) | MIC (Candida albicans [25])
4 µM: MIC95 (Escherichia coli [2]) | MIC95 (Staphylococcus aureus [3]) | MIC95 [4] | MIC95 (Staphylococcus aureus [5]) | MIC95 (Candida albicans [11]) | MIC95 (Candida albicans [13]) | MIC95 (Candida albicans [15]) | MIC95 (Candida tropicalis [17]) | MIC95 (Pichia kudriavzevii) | MFC (Candida albicans [19]) | MFC (Candida albicans [21]) | MIC (Escherichia coli [24])
32 µM: MBC (Escherichia coli [6])

CC[C@H](C)[C@H](NC(=O)CN)C(=O)NCC(=O)N[C@@H](C)C(=O)N[C@H](C(=O)N[C@@H](CC(C)C)C(=O)N[C@@H](CCCCN)C(=O)N[C@H](C(=O)N[C@@H](CC(C)C)C(=O)N[C@H](C(=O)N[C@H](C(=O)NCC(=O)N[C@@H](CC(C)C)C(=O)N1CCC[C@H]1C(=O)N[C@@H](C)C(=O)N[C@@H](CC(C)C)C(=O)N[C@H](C(=O)N[C@@H](CO)C(=O)N[C@@H](Cc1c[nH]c2ccccc12)C(=O)N[C@H](C(=O)N[C@@H](CCCCN)C(=O)N[C@@H](CCCNC(=N)N)C(=O)N[C@@H](CCCCN)C(=O)N[C@@H](CCCNC(=N)N)C(=O)N[C@@H](CCC(N)=O)C(=O)N[C@@H](CCC(N)=O)C(N)=O)[C@@H](C)CC)[C@@H](C)CC)[C@@H](C)O)[C@@H](C)O)C(C)C)C(C)C [MELITTIN]
4 µM: MIC95 (Staphylococcus aureus [5]) | MIC95 (Candida albicans [11]) | MIC95 (Candida albicans [13]) | MIC95 (Candida albicans [15]) | MIC95 (Candida albicans [16]) | MIC95 (Candida tropicalis [17]) | MFC (Candida albicans [19]) | MFC (Candida albicans [20]) | MIC (Candida albicans [26]) | MIC (Candida albicans [27]) | MIC (Candida albicans [28]) | MIC95 (Candida albicans [29]) | MFC (Candida albicans [30])
2 µM: MIC95 (Escherichia coli [1]) | MIC95 (Escherichia coli [2]) | MBC (Escherichia coli [6]) | MBC (Escherichia coli [7]) | MBC [8] | MIC95 (Candida albicans [12]) | MIC95 (Pichia kudriavzevii) | MFC (Candida parapsilosis)
0.5 µM: MIC95 [4]
8 µM: MIC95 (Staphylococcus aureus [3]) | MBC (Staphylococcus aureus [9]) | MIC95 (Candida albicans [14]) | MFC (Candida albicans [18]) | MFC (Candida albicans [21]) | MFC (Candida tropicalis [22]) | MIC (Candida albicans [25])
1 µM: MIC95 (Salmonella typhimurium) | MBC [10]
